A short description of assay [1]: Inhibition of beta-lactamase SHV-4 assessed as nitrocefin hydrolysis after 5 mins enzyme-compound preincubation. An outline of the steps: (§1)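 Enzyme and inhibitor were preincubated 5 min at 37°C. The inhibitor was tested at 11 concentrations from 1 nM to 100 µM. Final enzyme concentrations were TEM-1 0.25 nM, CTX-M-15 0.35 nM, KPC-2 3 nM and SHV-4 6 nM. Nitrocefin was at 100 µM. Initial rates were read at 485 nm over the first minute. Each value is the mean of at least two independent experiments.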

A short description of assay [2]: Inhibition of beta-lactamase CTX-M-15 assessed as nitrocefin hydrolysis after 5 mins enzyme-compound preincubation.
For assay [3], the target named is T1, Beta-lactamase (Enterobacter cloacae, UniProt P05364). The assay is described as follows: Inhibition of Enterobacter cloacae beta-lactamase P99 after 5 seconds incubation with nitrocefin substrate by spectrophotometry.
T1 sequence (P05364 whole entry): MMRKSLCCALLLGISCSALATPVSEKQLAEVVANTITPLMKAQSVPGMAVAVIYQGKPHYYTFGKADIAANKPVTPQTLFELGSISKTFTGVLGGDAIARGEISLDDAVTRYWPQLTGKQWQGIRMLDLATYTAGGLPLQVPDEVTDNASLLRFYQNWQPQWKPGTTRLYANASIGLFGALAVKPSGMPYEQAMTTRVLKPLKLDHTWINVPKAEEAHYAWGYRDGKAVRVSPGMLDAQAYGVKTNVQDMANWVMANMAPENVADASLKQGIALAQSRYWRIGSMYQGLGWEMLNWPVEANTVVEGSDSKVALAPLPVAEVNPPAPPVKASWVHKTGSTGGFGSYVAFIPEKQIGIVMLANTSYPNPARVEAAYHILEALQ
Assay [4] concerns the target T1, Beta-lactamase. In words: Inhibition of Enterobacter cloacae beta-lactamase P99 assessed as nitrocefin hydrolysis after 5 mins enzyme-compound preincubation.
The nature of assay [5]: Inhibition of beta-lactamase TEM-1 after 5 seconds incubation with nitrocefin substrate by spectrophotometry. An outline of the steps:
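Direct competition with reporter substrate at 37°C: inhibitor concentrations were premixed with 100 µM nitrocefin, and the reaction was started with 0.25 nM purified TEM-1. Nitrocefin hydrolysis was followed spectrophotometrically at 485 nm. Initial velocity over the first 5 s was compared with the no-inhibitor control, and KI was derived by equation 2. Means of at least two independent experiments.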

Assay [6] can be described thus: Inhibition of beta-lactamase TEM- 1 assessed as nitrocefin hydrolysis after 5 mins enzyme-compound preincubation. An outline of the steps: as §1
The nature of assay [7]: Inhibition of beta-lactamase KPC-2 assessed as nitrocefin hydrolysis after 5 mins enzyme-compound preincubation. Summed up:
as §1

The values that follow come from ChEMBL document CHEMBL1687818, “Mechanistic studies of the inactivation of TEM-1 and P99 by NXL104, a novel non-beta-lactam beta-lactamase inhibitor” (Antimicrob Agents Chemother, 2010).

Broadly, the IC50 is the concentration needed to halve the response being measured. As usually defined, the Ki is the dissociation constant of the complex between target and ligand, obtained from inhibition or displacement.

The structures appear in SMILES notation. A value given as a limit tells only on which side of the number the result lay.

For the compound `NC(=O)[C@@H]1CC[C@@H]2CN1C(=O)N2OS(=O)(=O)O` (relative stereo) [AVIBACTAM], the IC50 in assay [1] worked out at 3 nM; in assay [2], 5 nM; on Beta-lactamase [4] it was 100 nM; in assay [6] it was 8 nM; in assay [7], 170 nM. The results for the Ki (at Beta-lactamase [3]; in assay [5]) were 7700 nM and 260 nM, respectively.
In the case of `O=C(O)[C@H]1/C(=C/CO)O[C@@H]2CC(=O)N21` [CLAVULANIC ACID], the results for the IC50 in assay [1], in assay [6] and in assay [7] were 4 nM, 58 nM and over 100000 nM, respectively. In addition, the inhibition constant Ki in assay [5] worked out at 800 nM.
Consider `CC1(C)[C@H](C(=O)O)N2C(=O)C[C@H]2S1(=O)=O` [SULBACTAM], for which the half-maximal inhibitory concentration (IC50) in assay [1] was determined as 260 nM; in assay [2] it was 230 nM; in assay [6] it was 1560 nM; in assay [7], 57000 nM.
Regarding `C[C@]1(Cn2ccnn2)[C@H](C(=O)O)N2C(=O)C[C@H]2S1(=O)=O` [TAZOBACTAM], the IC50 in assay [1] worked out at 55 nM; in assay [2], 6 nM; in assay [6], 32 nM; in assay [7] it was 50000 nM. In assay [5], this compound gave a Ki of 30 nM.
